The list is not random: actives were taken first. Their share in the collection is about 4.9%.
APP 5'UTR act: activators of APP 5'UTR luciferase reporter, primary screen, SH-SY5Y cells; SH-SY5Y APP 5'UTR luciferase reporter, luminescence; zero percent = DMSO vehicle wells; activation, % at 2 µM; 190,000 compounds, 1% hits; AID 1276, 2008;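 active = activation above a set limit, based on mean plus 3 SD of controls, cut at about 140% in these data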
STAT1 activator: STAT1 signaling activators, primary screen, cell-based, HTS, luciferase reporter. NIH 3T3 STAT1-luciferase reporter, IFN-gamma, luminescence; 100% = IFN-gamma alone, no compound. activation (% of control), % at 5.5 µM. 200,000 compounds, 2.6% hits. AID 932, 2007;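 active = activation above the screen-wide mean activation plus 3 SD, cut at about 130% in these data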;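 note: raw ratio to IFN-gamma control signal so 100% means no change and 0% no light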
STAT3 act: IL-6 driven STAT3 reporter potentiators, primary screen, U3A cells, luciferase, luminescence, MLSCN library; 190,000 compounds, 0.91% hits; activation (% of control), % at 5.6 µM; IL-6 STAT3-luciferase reporter; 100% = signal with IL-6 EC80 alone;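 active = activation above the screen-wide mean of compound activation plus 3 SD, cut at about 130% in these data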;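 note: 0% = background luminescence of wells with medium and substrate only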
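Test system: STAT3-luciferase reporter U3A cells; Detection: reporter luminescence signal; Times: 1 h compound pre-exposure, 6 h IL-6 stimulation, 37 °C; Benchmarks: IL-6-only high control; Also added: IL-6 stimulus at 33 ng/mL final.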
STAT1 blocker: STAT1 signaling inhibitors, primary screen, cell-based, HTS, luciferase reporter; NIH 3T3 STAT1-luciferase reporter, IFN-gamma, luminescence; inhibition, % at 5.5 µM; 200,000 compounds, 0.35% hits;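 active = inhibition above a set limit, the mean inhibition across all tested compounds plus 3 SD, cut at about 34% in these data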;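 note: 0% = IFN-gamma with DMSO and 100% = IFN-gamma with 300 µM nifuroxazide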
NF-kB neuron act: activators of NF-kB expression in neurons, primary screen, cell-based, HTS; 190,000 compounds, 1.6% hits; human neuronal cells, NF-kB reporter expression; hits give high values; fold change at 12.5 µM; in the data active = fold change above about 3.3
STAT3 inh-1: IL-6 driven STAT3 reporter inhibitors, primary screen, U3A cells, luciferase, luminescence, MLSCN library. IL-6 STAT3-luciferase reporter; host cell line lacks STAT1. inhibition, % at 5.5 µM. 190,000 compounds, 0.89% hits. AID 862, 2007;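 active = inhibition above the mean inhibition across all screened compounds plus 3 SD, cut at about 44% in these data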;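 note: 0% = DMSO only wells and 100% = 100 µM nifuroxazide control wells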
STAT3 inh-2: STAT3 reporter inhibitors, retest of hits, confirmation, U3A cells, luciferase, luminescence | shares compounds with STAT3 inh-1 | IL-6 STAT3 luciferase reporter; cell line lacks STAT1 | inhibition, % at 5.7 µM | 1,200 compounds, 45% hits;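 active = inhibition above the hit cutoff computed for the primary STAT3 screen, cut at about 44% in these data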;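 note: 0% = IL-6 plus DMSO and 100% = IL-6 plus nifuroxazide control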
NFkB inh 2: NF-kB reporter inhibitors in human cells, confirmation, counter-screen for STAT3 inhibitor project, cell-based, HEK293T, luciferase, TNF-alpha stimulus; shares compounds with STAT3 inh-1; TNF-alpha induced; inhibition, % at 5.7 µM; 1,200 compounds, 36% hits; AID 1308, 2008;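 active = inhibition above the mean of solvent-only control wells plus 3 SD, cutoff set per campaign, cut at about 13% in these data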;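 note: 0% = TNF-alpha with DMSO and 100% = TNF-alpha with MG high control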
STAT1 inh STAT3c: STAT1 reporter inhibitors, IFN-gamma induced, confirmation, counter-screen for STAT3 inhibitor project, cell-based, NIH 3T3, luciferase luminescence | shares compounds with STAT3 inh-1 | NIH 3T3 STAT1-luciferase reporter | inhibition, % at 5.7 µM | 1,200 compounds, 27% hits | AID 1317, 2008;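 active = inhibition above the mean plus 3 SD of solvent-only control wells, limit set per screening run, cut at about 16% in these data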;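 note: 0% = DMSO with IFN-gamma and 100% = nifuroxazide control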
* marks the source's active call; other numbers are inactive results; . = no result given.

SMILES | APP 5'UTR act | STAT1 activator | STAT3 act | STAT1 blocker | NF-kB neuron act | STAT3 inh-1 | STAT3 inh-2 | NFkB inh 2 | STAT1 inh STAT3c
COC(=O)c1ccc(-c2nc3cc(Cl)c(N)cc3s2)cc1 | 142* | 146* | 25 | -48 | 1.6 | 87* | 69* | 31* | -4
CC(C)(C)NC(=O)C1CCCN(S(=O)(=O)c2cccc3cccnc23)C1 (centres undefined) | . | 100 | 98 | 0 | 0.91 | 11 | . | . | .
Cc1cc(/C=N/n2cnnc2)c(C)n1-c1ccc(OCc2ccc(Cl)cc2)cc1 | 42 | 82 | 37 | 19 | 0.46 | 77* | 61* | 18* | 15
O=[N+]([O-])C1=CC=C2C(=NC3(CCCCC3)N2O)C1=NCCc1ccccc1 | -21 | 99 | 102 | 0 | 1.1 | 1 | . | . | .
O=C(NCc1cccnc1)c1c[nH]c2cc3c(cc2c1=O)OCCO3 | 80 | 95 | 55 | 6 | 2 | 60* | 23 | -15 | -23
CCNc1sc(C(=O)OCC)c(N)c1C#N | 3 | 103 | 99 | -1 | 1.1 | 6 | . | . | .
O=C(c1cc2cc(Br)ccc2s1)N1CCOCC1 | -1 | 110 | 88 | -12 | 1.4 | 20 | . | . | .
CC1Cc2ccccc2N1C(=O)CSc1nnnn1Cc1ccccc1 (centres undefined) | -4 | 99 | 108 | 2 | 0.92 | -6 | . | . | .
NNC(=O)c1ccc(COc2ccccc2)cc1 | -2 | 100 | 92 | 0 | 1.2 | 14 | . | . | .
C/C(N)=C(/C#N)C(=O)CSc1nnc(-c2ccc3c(c2)OCO3)o1 | 100 | 134* | 63 | -37 | 6.9* | 48* | 18 | -9 | -97
O=[N+]([O-])c1ccc(/C=N/Nc2ncc(-c3ccccc3)cn2)cc1 | 2 | 100 | 90 | -3 | 1.2 | 14 | . | . | .
Clc1ccc(-c2nnc(-c3ccccc3)o2)c(Cl)c1 | 119 | 104 | 56 | -4 | 5* | 59* | 34 | -5 | -77
Cn1c(=O)oc2cc(S(=O)(=O)N3CCCC(C(=O)N4CC=C(c5ccccc5)CC4)C3)ccc21 (centres undefined) | -10 | 79 | 58 | 23 | 0.55 | 56* | 44* | 6 | 12
Cc1cc(C)n(Cc2ccc(NC(=O)c3ccc(COc4ccccc4Br)cc3)cc2)n1 | -12 | 89 | 59 | 5 | 0.77 | 52* | 52* | 9 | -1
O=C(Nc1nc(-c2cc3ccccc3o2)cs1)c1ccc(S(=O)(=O)N2CCCC2)cc1 | 13 | 81 | 53 | 21 | 0.65 | 58* | 77* | 25* | 20*
CCOc1ccc2nc(-c3ccccc3)[nH]c2c1 | 142* | 139* | 59 | -43 | 5.4* | 50* | 22 | -17 | -110
COc1cc(OC)cc(C(=O)Nc2ccc(-c3nc4ccccc4o3)cc2)c1 | 3 | 92 | 65 | 9 | 0.44 | 46* | 45* | 3 | 12
O=C(CN1C(=O)CC(c2ccccc2)S(=O)(=O)c2ccccc21)N1CCOCC1 (centres undefined) | -18 | 106 | 97 | -9 | 1.1 | 9 | . | . | .
COc1ccc(C(=O)COC(=O)c2ccco2)cc1 | 66 | 116 | 108 | -18 | 3 | -2 | . | . | .
O=c1[nH]c(N2CCOCC2)nc2c1CCCC2 | 23 | 94 | 21 | 7 | 1.3 | 97* | 2 | -7 | -6
c1ccc(CCC2CCCCN2Cc2nc(C3CC3)no2)cc1 (centres undefined) | 26 | 103 | 104 | -4 | 0.93 | -4 | . | . | .
CCOC(=O)C1CNc2cc(S(=O)(=O)CC)ccc2O1 (centres undefined) | 17 | 102 | 102 | -2 | 1.1 | 3 | . | . | .
O=C1CC(c2ccc3c(c2)OCO3)Sc2nc3ccccc3n21 (centres undefined) | 130 | 120 | 57 | -22 | 0.63 | 52* | 17 | -8 | -84
CC1CCCCC1NC(=S)Nc1ccc(Cl)cc1Cl (centres undefined) | 12 | 103 | 89 | -3 | 1.1 | 21 | . | . | .
CNC1=C(N(C(C)=O)c2ccc(Br)cc2)C(=O)c2ccccc2C1=O | -55 | 75 | 59 | 28 | 0.97 | 49* | 53* | 31* | 41*
SMILES | APP 5'UTR act | STAT1 activator | STAT3 act | STAT1 blocker | NF-kB neuron act | STAT3 inh-1 | STAT3 inh-2 | NFkB inh 2 | STAT1 inh STAT3c
O=C(Nc1c(F)cccc1F)c1cnc(N2CCN(c3ccccn3)CC2)c2ccccc12 | -8 | 106 | 98 | -7 | 0.31 | 8 | . | . | .
Cc1cc(Cl)c(S(=O)(=O)N2CCCCCC2)cc1OCC(=O)NC1CCCCC1 | -9 | 90 | 32 | 10 | 0.55 | 82* | 83* | 31* | 16*
Cn1c(=O)c2c(nc(SCC(=O)c3ccccc3F)n2C)n(C)c1=O | 3 | 98 | 102 | 2 | 1.3 | 4 | . | . | .
COc1ccc(CCNC(=O)c2[nH]c(C)c(C(C)=O)c2C)cc1OC | -1 | 99 | 93 | 1 | 1.1 | 11 | . | . | .
COc1ccc(C(=O)N/N=C(/C)c2cccc(NC(=O)C(F)(F)F)c2)cc1 | 75 | 108 | 98 | -10 | 2.4 | 7 | . | . | .
O=C(Nc1ccc(N2CCOCC2)cc1)c1cn2ccccc2n1 | 108 | 75 | 39 | 28 | 2.1 | 76* | 37 | -4 | -25
Cc1ccc(C(=O)C[n+]2cc(-c3ccc(C)cc3)n3c2CCCCC3)cc1 | 4 | 75 | 46 | 28 | 1.1 | 71* | 60* | -1 | 27*
CCOC(=O)c1cnc2ccc(OCC)cc2c1N(C)Cc1ccccc1 | -11 | 108 | 104 | -9 | 1.1 | -8 | . | . | .
COC(=O)c1ccc(-c2nc3ccccc3[nH]2)cc1 | 131 | 122 | 57 | -23 | 7.1* | 52* | 22 | -23 | -91
Cn1nc(C(C)(C)C)cc1C(=O)NCc1ccc(N2CCCC2=O)cc1 | 16 | 79 | 54 | 22 | 0.73 | 59* | 63* | 29* | 33*
Cc1ccc([N+](=O)[O-])cc1NC(=O)c1ccc2c(c1)OCO2 | -26 | 97 | 95 | 1 | 1 | 11 | . | . | .
NC(=O)c1ccccc1N/C=C/C(=O)c1ccc(Cl)cc1 | 148* | 91 | 50 | 9 | 6.9* | 60* | 27 | -2 | -84
CCC(=O)N1CCN(c2ccc(NC(=O)c3ccccc3)cc2)CC1 | 15 | 104 | 102 | -6 | 1.2 | 2 | . | . | .
O=C(N/N=C/c1ccccc1Cl)c1n[nH]c2c1CCCC2 | 131 | 126 | 43 | -29 | 0.96 | 68* | 73* | 56* | 23*

Screens deposited in PubChem BioAssay by several laboratories.
